Data from ChEMBL document CHEMBL4387700, “A novel, potent, and orally bioavailable thiazole HCV NS5A inhibitor for the treatment of hepatitis C virus” (Eur J Med Chem, 2019).

Assay: Cytotoxicity against human HuH7 cells assessed as reduction in cell viability by MTS assay
Type: cell-based, Huh-7
Method in brief: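 Viability of Huh-7 cells was read by MTS assay.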
Work on O=C(N[C@@H](C(=O)N1CCC[C@H]1c1ncc(-c2ccc(-c3ccc(-c4cnc([C@@H]5CCCN5C(=O)[C@H](NC(=O)c5cccnc5)c5ccccc5)s4)cc3)cc2)s1)c1ccccc1)c1cccnc1 yielded a CC50 of over 50 µM.
For CC(C)(C)C(=O)N[C@H](C(=O)N1CCC[C@H]1c1ncc(-c2ccc(-c3ccc(-c4cnc([C@@H]5CCCN5C(=O)[C@H](NC(=O)C(C)(C)C)c5ccccc5)s4)cc3)cc2)s1)c1ccccc1, the CC50 was over 50 µM.
O=C(N[C@@H](C(=O)N1CCC[C@H]1c1ncc(-c2ccc(-c3ccc(-c4cnc([C@@H]5CCCN5C(=O)[C@H](NC(=O)C5CCCC5)c5ccccc5)s4)cc3)cc2)s1)c1ccccc1)C1CCCC1 gave a CC50 of over 50 µM.
Compound O=C(CCN1CCCC1)N[C@@H](C(=O)N1CCC[C@H]1c1ncc(-c2ccc(-c3ccc(-c4cnc([C@@H]5CCCN5C(=O)[C@H](NC(=O)CCN5CCCC5)c5ccccc5)s4)cc3)cc2)s1)c1ccccc1 has a CC50 of over 50 µM.
Work on CC(C)C[C@@H](NC(=O)C1CC1)C(=O)N1CCC[C@H]1c1ncc(-c2ccc(-c3ccc(-c4cnc([C@@H]5CCCN5C(=O)[C@@H](CC(C)C)NC(=O)C5CC5)s4)cc3)cc2)s1 yielded a CC50 of over 50 µM.
O=C(CCN1CCCC1)N[C@H](C(=O)N1CCC[C@H]1c1ncc(-c2ccc(-c3ccc(-c4cnc([C@@H]5CCCN5C(=O)[C@H](NC(=O)CCN5CCCC5)c5ccccc5)s4)cc3)cc2)s1)c1ccccc1 showed a CC50 of over 50 µM.
Compound CCN(CC)CCC(=O)N[C@@H](C(=O)N1CCC[C@H]1c1ncc(-c2ccc(-c3ccc(-c4cnc([C@@H]5CCCN5C(=O)[C@H](NC(=O)CCN(CC)CC)c5ccccc5)s4)cc3)cc2)s1)c1ccccc1 has a CC50 of over 50 µM.
In the case of O=C(N[C@@H](C(=O)N1CCC[C@H]1c1ncc(-c2ccc(-c3ccc(-c4cnc([C@@H]5CCCN5C(=O)[C@H](NC(=O)N5CCCCC5)c5ccccc5)s4)cc3)cc2)s1)c1ccccc1)N1CCCCC1, the CC50 is reported as over 50 µM.
O=C(N[C@H](C(=O)N1CCC[C@H]1c1ncc(-c2ccc(-c3ccc(-c4cnc([C@@H]5CCCN5C(=O)[C@H](NC(=O)C5CCCC5)c5ccccc5)s4)cc3)cc2)s1)c1ccccc1)C1CCCC1 showed a CC50 of over 50 µM.
O=C(CCN1CCCCC1)N[C@@H](C(=O)N1CCC[C@H]1c1ncc(-c2ccc(-c3ccc(-c4cnc([C@@H]5CCCN5C(=O)[C@H](NC(=O)CCN5CCCCC5)c5ccccc5)s4)cc3)cc2)s1)c1ccccc1 gave a CC50 of over 50 µM.
CC(C)[C@H](NC(=O)Oc1ccccc1)C(=O)N1CCC[C@H]1c1ncc(-c2ccc(-c3ccc(-c4cnc([C@@H]5CCCN5C(=O)[C@@H](NC(=O)Oc5ccccc5)C(C)C)s4)cc3)cc2)s1 showed a CC50 of over 50 µM.
O=C(N[C@H](C(=O)N1CCC[C@H]1c1ncc(-c2ccc(-c3ccc(-c4cnc([C@@H]5CCCN5C(=O)[C@H](NC(=O)c5ccccc5)c5ccccc5)s4)cc3)cc2)s1)c1ccccc1)c1ccccc1 gave a CC50 of over 50 µM.
Work on O=C(N[C@H](C(=O)N1CCC[C@H]1c1ncc(-c2ccc(-c3ccc(-c4cnc([C@@H]5CCCN5C(=O)[C@H](NC(=O)C5CCCCC5)c5ccccc5)s4)cc3)cc2)s1)c1ccccc1)C1CCCCC1 yielded a CC50 of over 50 µM.
O=C(CCN1CCCCC1)N[C@H](C(=O)N1CCC[C@H]1c1ncc(-c2ccc(-c3ccc(-c4cnc([C@@H]5CCCN5C(=O)[C@H](NC(=O)CCN5CCCCC5)c5ccccc5)s4)cc3)cc2)s1)c1ccccc1 showed a CC50 of over 50 µM.
With CCOC(=O)N[C@H](C(=O)N1CCC[C@H]1c1ncc(-c2ccc(-c3ccc(-c4cnc([C@@H]5CCCN5C(=O)[C@@H](NC(=O)OCC)C(C)C)s4)cc3)cc2)s1)C(C)C the CC50 was over 50 µM.
O=C(N[C@H](C(=O)N1CCC[C@H]1c1ncc(-c2ccc(-c3ccc(-c4cnc([C@@H]5CCCN5C(=O)[C@H](NC(=O)N5CCOCC5)c5ccccc5)s4)cc3)cc2)s1)c1ccccc1)N1CCOCC1 gave a CC50 of over 50 µM.
Work on CN1CCN(CCC(=O)N[C@H](C(=O)N2CCC[C@H]2c2ncc(-c3ccc(-c4ccc(-c5cnc([C@@H]6CCCN6C(=O)[C@H](NC(=O)CCN6CCN(C)CC6)c6ccccc6)s5)cc4)cc3)s2)c2ccccc2)CC1 yielded a CC50 of over 50 µM.
In the case of O=C(N[C@@H](C(=O)N1CCC[C@H]1c1ncc(-c2ccc(-c3ccc(-c4cnc([C@@H]5CCCN5C(=O)[C@H](NC(=O)c5ccccc5)c5ccccc5)s4)cc3)cc2)s1)c1ccccc1)c1ccccc1, the CC50 is reported as over 50 µM.
With CS(=O)(=O)N[C@@H](C(=O)N1CCC[C@H]1c1ncc(-c2ccc(-c3ccc(-c4cnc([C@@H]5CCCN5C(=O)[C@H](NS(C)(=O)=O)c5ccccc5)s4)cc3)cc2)s1)c1ccccc1 the CC50 was over 50 µM.
For CCCC(=O)N[C@H](C(=O)N1CCC[C@H]1c1ncc(-c2ccc(-c3ccc(-c4cnc([C@@H]5CCCN5C(=O)[C@H](NC(=O)CCC)c5ccccc5)s4)cc3)cc2)s1)c1ccccc1, the CC50 was over 50 µM.
For CC(C)C(=O)N[C@H](C(=O)N1CCC[C@H]1c1ncc(-c2ccc(-c3ccc(-c4cnc([C@@H]5CCCN5C(=O)[C@H](NC(=O)C(C)C)c5ccccc5)s4)cc3)cc2)s1)c1ccccc1, the CC50 was over 50 µM.
Work on COC(=O)N[C@H](C(=O)N1CCC[C@H]1c1ncc(-c2ccc(-c3ccc(-c4cnc([C@@H]5CCCN5C(=O)[C@@H](NC(=O)OC)C(C)C)s4)cc3)cc2)s1)C(C)C yielded a CC50 of over 50 µM.
CN(C)CCC(=O)N[C@H](C(=O)N1CCC[C@H]1c1ncc(-c2ccc(-c3ccc(-c4cnc([C@@H]5CCCN5C(=O)[C@H](NC(=O)CCN(C)C)c5ccccc5)s4)cc3)cc2)s1)c1ccccc1 showed a CC50 of over 50 µM.
With CCN(CC)CCC(=O)N[C@H](C(=O)N1CCC[C@H]1c1ncc(-c2ccc(-c3ccc(-c4cnc([C@@H]5CCCN5C(=O)[C@H](NC(=O)CCN(CC)CC)c5ccccc5)s4)cc3)cc2)s1)c1ccccc1 the CC50 was over 50 µM.
CCCCCC(=O)N[C@@H](C(=O)N1CCC[C@H]1c1ncc(-c2ccc(-c3ccc(-c4cnc([C@@H]5CCCN5C(=O)[C@H](NC(=O)CCCCC)c5ccccc5)s4)cc3)cc2)s1)c1ccccc1 gave a CC50 of over 50 µM.
With O=C(N[C@H](C(=O)N1CCC[C@H]1c1ncc(-c2ccc(-c3ccc(-c4cnc([C@@H]5CCCN5C(=O)[C@H](NC(=O)N5CCCC5)c5ccccc5)s4)cc3)cc2)s1)c1ccccc1)N1CCCC1 the CC50 was over 50 µM.
Work on CCC(=O)N[C@H](C(=O)N1CCC[C@H]1c1ncc(-c2ccc(-c3ccc(-c4cnc([C@@H]5CCCN5C(=O)[C@H](NC(=O)CC)c5ccccc5)s4)cc3)cc2)s1)c1ccccc1 yielded a CC50 of over 50 µM.
O=C(CCN1CCOCC1)N[C@@H](C(=O)N1CCC[C@H]1c1ncc(-c2ccc(-c3ccc(-c4cnc([C@@H]5CCCN5C(=O)[C@H](NC(=O)CCN5CCOCC5)c5ccccc5)s4)cc3)cc2)s1)c1ccccc1 gave a CC50 of over 50 µM.
Compound O=C(N[C@@H](C(=O)N1CCC[C@H]1c1ncc(-c2ccc(-c3ccc(-c4cnc([C@@H]5CCCN5C(=O)[C@H](NC(=O)c5ccsc5)c5ccccc5)s4)cc3)cc2)s1)c1ccccc1)c1ccsc1 has a CC50 of over 50 µM.
With O=C(CCn1cccc1)N[C@@H](C(=O)N1CCC[C@H]1c1ncc(-c2ccc(-c3ccc(-c4cnc([C@@H]5CCCN5C(=O)[C@H](NC(=O)CCn5cccc5)c5ccccc5)s4)cc3)cc2)s1)c1ccccc1 the CC50 was over 50 µM.
O=C(N[C@H](C(=O)N1CCC[C@H]1c1ncc(-c2ccc(-c3ccc(-c4cnc([C@@H]5CCCN5C(=O)[C@H](NC(=O)c5cccnc5)c5ccccc5)s4)cc3)cc2)s1)c1ccccc1)c1cccnc1 gave a CC50 of over 50 µM.
For CC[C@H](NC(=O)OC)C(=O)N1CCC[C@H]1c1ncc(-c2ccc(-c3ccc(-c4cnc([C@@H]5CCCN5C(=O)[C@H](CC)NC(=O)OC)s4)cc3)cc2)s1, the CC50 was over 50 µM.
For CC(C)[C@@H](NC(=O)C1CC1)C(=O)N1CCC[C@H]1c1ncc(-c2ccc(-c3ccc(-c4cnc([C@@H]5CCCN5C(=O)[C@H](NC(=O)C5CC5)C(C)C)s4)cc3)cc2)s1, the CC50 was over 50 µM.
